Source: the EternaBench riboswitch data

System: MS2 coat protein
Test: apparent Kd, MS2 coat protein; higher = weaker binding; RNA-MaP array; FMN 200 µM where present
How it was run: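 In 100 mM Tris-HCl pH 7.5, 80 mM KCl, 4 mM MgCl2, BSA, DTT, yeast tRNA and Tween-20, SNAP-549-labelled MS2 coat protein was titrated from 0.7 or 1.5 nM, doubling to 3 µM, over designs transcribed by stalled E. coli RNA polymerase on Illumina sequencing-chip clusters. This was done first without ligand, then with ligand held constant. After green signal was normalised to red-channel RNA signal and control-cluster median Fmax, the apparent Kd was taken as the median of filtered per-cluster binding-curve fits.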

[1] = designed as: ON switch for flavin mononucleotide, no ligand
[2] = ligand present: flavin mononucleotide, designed as: ON switch for flavin mononucleotide
[3] = designed as: OFF switch for flavin mononucleotide, no ligand
[4] = ligand present: flavin mononucleotide, designed as: OFF switch for flavin mononucleotide

Sequence	apparent Kd [1] [nM]	apparent Kd [2] [nM]	apparent Kd [3] [nM]	apparent Kd [4] [nM]
CUGGUUGUCGUAGGAUAUGUAGGAUAUUCCUACAUGAGGAUCACCCAUGUUCGCAUGGAAGAAGGACAGAAGGACGAUGACCAC	930	23.2		
GCCAACGCAUGAGGAUAUGCUCCCGUUUCGGGAGCAGAAGGCAUGUCAUAAGACAUGAGGAUCACCCAUGUAGUCAAGAUGGCA	291	16.7		
GCGUCAGAAUUAAUUGUGACAGGCAGAAGGCUAUAUCUUAUGUCAGACAUGAGGAUCACCCAUGUAGAGGAUAUGCAGUUACAC			10.6	17.9
UGCUGACGAGGAUAUACAUGAGGAUCACCCAUGUUGGUCAAGCGACGAUAGUCGCAAUGUAGAAGGCGUCAGCU			483	208
UUAUACGCUGAGGAUAUCAUCACUGAGAGGUGAUGAGAAGGCGGUACAUGAGGAUCACCCAUGUCUAUGGGCAG			291	418
AGCAUGUAAGGAUAUGUAACGCGGCGUUCAUUCGUCGUCCCACAGAAGGUACAUGAGGAUCACCCAUGUGCUCC			42	77.7
UAACAUGUCCGAGGAUAUCUGGAAACAUUUUCAAGAGAAGGCGGACAUGAGGAUCACCCAUGUCUCUCCUCAUCAACUACAAAU			8.61	57.5
GGCUCCGCUCGAGGAUAUAGCUGCAUGUAGUGUCCUGAGGCACAUGAGGAUCACCCAUGUGUAGGCUAGAAGGCGACGGACGCU			76.1	138
CGUGACUCAGGAUAUCUAUAAUAUCACAUGAGGAUCACCCAUGUCCAGCAAUAGCUGGAGGGAGAAGGGAGUCACG			140	54.9
CUGAGGUCAGGAUAUGCAUGGCGGGACUUGCGUCGUGGCGUGCAGAAGGGACAUGAGGAUCACCCAUGUGGAGC			86.7	249
CGUCGCUGUCGAGAGGAUAUGCGGUGGUGGACAUGAGGAUCACCCAUGUUAGCGAUAGCAUCACGGUAGAAGGCUCUUACGACUG	21.4	20.6		
AAAUCCGCUGAGGAUAUUAUGAGUGAGAGCUCAUGAGAAGGCGGUACAUGAGGAUCACCCAUGUCUAUGGGCAA			419	292
GGUGGACAUGAGGAUCACCCAUGUGAGGAUAUCGGCUAUCUUCUCGCUGUCGGUUGCUCGAGAAGGCACAUUGU			70.6	86.7
AUACCACGAGGAUAUCGUCUAUUCCACAUGAGGAUCACCCAUGUUAUCCAUGUUUCGUUUCGAGAAGGCGUGUUUU			59.3	41.5
GUAACUUAUGUGAGGAUAUAUUAUGUCUUGGUGUAGUAGAAGGCACAUGAGGAUCACCCAUGUCCAAUUGGUCU			229	457
UGGUACUAGGGAGGAUAUGGGAAGAUACAUGAGGAUCACCCAUGUUUAAGAAUGCCGAGAGGCGACUAGAAGGCCCUAGUACCU	311	15.3		
CAGUCUACAGGAUAUACAUGAGGAUCACCCAUGUGUAUUCACUUUCAGUAGUCCAUAUGUAGAAGGGUAGACUG			15.9	22.5
CAAGUGCCGGAAGGAUAUCAGCGAUGUCACGCUUGAGAAGGUCUGUGCACAUGAGGAUCACCCAUGUCCGCCAGACUCCUUAAC			9.98	8.49
CCUCUACAUGAGGAUCACCCAUGUGAGGAUAUCUCGGAAAAGCCACUUAAGGUACUCCAGAGAAGGCACGUGUA			14.6	23.7
GUCAGCUCGUGAGGAUAUACAUGUGCUGGAGACAGCACUAUUAUGUUCACAUGAGGAUCACCCAUGUAGAAGGCACGAGCUGAU			16.8	20.9
GUUCUGCUAGGAUAUGCAUCAACGGGAUAGCCUACGCGGAAACAUGAGGAUCACCCAUGUAGAAGGAGCUGAAC			30.3	30.6
CCUGUGUGAGGAUAUGGUGUUAAAAAAAAGGAAUAGCUCCUCCAGAAGGCACAUGAGGAUCACCCAUGUCGUGG			23.4	57.1
CCCGCGAUGUCAGGAUAUAGUCGGAGGUGCAGACUAGAAGGGACAUGAGGAUCACCCAUGUGCGUGAACAUUUGAAACCCGGGU			40.4	153
CUACGUGUCGAGAAGGGCUCACGUAACGGAACAGCAGGAUAUCGACAUGAGGAUCACCCAUGUCGGAACGAACGGAUCUUUAAU			7.24	8.18

Sequence	apparent Kd [1] [nM]	apparent Kd [2] [nM]	apparent Kd [3] [nM]	apparent Kd [4] [nM]
AGUUGGCGAGGAUAUACAUGAGGAUCACCCAUGUGGUCCUGCGAUGGUGUCGCCCUUUGUAGAAGGCGCGGGUC			35	28.1
GUAGUAUAAAGUUCAUAAUAUAGGAUAGAAGGUGAAAAUUUGACAUGAGGAUCACCCAUGUAAUUCAAGGAUAUGUAGUUACUC	128	96.5		
UAUAUAUAGUAAGGAUAUGUAAUUACUUUAUAAACAGAAGGUACUGACAUGAGGAUCACCCAUGUUUUAGUGUGGGCAUGUAGA			87	113
GCCGUAAGUGUGAGGAUAUACCUAUGGAUACAUAGGUAGAAGGCACAUGAGGAUCACCCAUGUCCUUAAUCGGC			247	267
UAAAGUUAAGGAGGAUAUUACAUGAGGAUCACCCAUGUAAUGGGCUCGGUGUAAGAAGGCCUUGAGUCGAAGUUUCGGAUGAGG			9.55	21.4
CUUUUAUAAUAGAAGGUAGACUUUAAGUGGAUCACCCAUGUGUAGGUACUAAGGAUAUGUAGUUACAUGAGGAUCACCCAUGUU	172	143		
AUCAGCUCGUCAGGAUAUACGUCACUGCGUCAGCAGUGUGGUUAGAUCACAUGAGGAUCACCCAUGUAGAAGGGACGAGCUGAU			23.4	458
UGAACUUCAGAGAAGGUCGAACGGCAACGAUUCGAAGGAUAUCUGGAAACAUGAGGAUCACCCAUGUAACCGGGUGGAUGUCCU			43.3	182
GUGGUCAGACAUGAGGAUCACCCAUGUGGAAUAAAUAACACACAGGAUAUGUAAUAUAAAAUAUAACAGAAGGGUGGAUUGGUG	352	181		
GCUAAACAUGAGGAUCACCCAUGUACCGAUCACUAAGGAUAUGGGCGAAUAACGGCUCGGCCAGAAGGUAGAGAUG	66.9	81.8		
CCCAUCGCAUGAGGAUAUGGUCAGGUUUCCUGACCAGAAGGCAUGUCAUAAGACAUGAGGAUCACCCAUGUAGUUAAGAUGGGA	672	47.5		
AACAGUACAGGAUAUACAUGAGGAUCACCCAUGUGAAGAAUAAGUGGAGUACCACAAAGUAGAAGGGUACUGGA			26.7	132
GUGCAGAUGUAAGGAUAUCGACUGGAAUACAGUCGAGAAGGUACAUGAGGAUCACCCAUGUAAAUGAAAGAUAAUAAACUGCAC			15.3	26.1
CCGUGACAUGAGGAUCACCCAUGUACUCGAGAAAUCGAGUGUAGAAGGGUGACCGGUCGUUUGGCACAGGAUAUACACGGUGUG	16.6	8.92		
CCUCCACAUUAGGAUAUCAUCAAACUAUUGUGAUGAGAAGGAAUGACAUGAGGAUCACCCAUGUUAUCGUGAUG			20.9	18.1
ACGACGAAAAUCGAACGAUGUAGCAGAAGGACAUGAGGAUCACCCAUGUAAAAUGUAACAGCCAUGUAGGAUAUGCUACAUCGA			40.9	272
CCGAUUAGCACAGGAUAUGGGAAUUCGUAGUUUCCAGAAGGGUGAGCCAAUACAUGAGGAUCACCCAUGUGCGGUAGGUCGAGA	51.1	60.7		
UGUCGGAGCAGAGGAUAUUACAUGAGGAUCACCCAUGUAUGAACCAAUAGCUGGAAACAGCAAUGUAAGAAGGCGGCUCCGACA			5.18	9.07
GUCGUGUGAGGAUAUGAUUAUUAGGCGGGAUUGCGACUGCUUCAGAAGGCACAUGAGGAUCACCCAUGUAUGAA			11.4	39
CUAGCUAUCGGAGGAUAUUCAUACCGGAAACGGACAUGAGGAUCACCCAUGUGCCGAAAGGCUUGGGAGAAGGCCGAUAGCUAG	272	20.6		
GUCCUCUCUGAGGAUAUUAUCCGGUCCGAUUGAUAAGAAGGCAGUACAUGAGGAUCACCCAUGUGGGUCGUCUG			37.4	111
GCAGCUUAUGCAGGAUAUCAGCACGUGUAGUGCUGAGAAGGGCACAUGAGGAUCACCCAUGUGAUCAAUUAAUAUAAAUGCUGC			12.8	48.5
AAUAAACAUGAGGAUCACCCAUGUCAGGAUAUGCGUCUAUCCUUAUUGCAUAGAUACGGCAGAAGGGACUAAUG			31.9	56.9
CUAGACAUAUCAGGAUAUCAUCGCGUGGAUUAACCCUGUGAUUACAUGAGGAUCACCCAUGUGCUUGAGAAGGGAUUACUAUUU			35.7	145
